Assay type in all cases: cell-based
For test [1], the target named is Serine/threonine-protein kinase 25 (Homo sapiens) (UniProt O00506). As to the kind of experiment: Inhibition of YSK1 Lys2 labeling site in human A-375 cells at 5 uM by KiNativ Profiling analysis relative to control.
The target of test [2] is T1, Serine/threonine-protein kinase 3 (Homo sapiens) (UniProt Q13188).
T1 sequence (whole entry): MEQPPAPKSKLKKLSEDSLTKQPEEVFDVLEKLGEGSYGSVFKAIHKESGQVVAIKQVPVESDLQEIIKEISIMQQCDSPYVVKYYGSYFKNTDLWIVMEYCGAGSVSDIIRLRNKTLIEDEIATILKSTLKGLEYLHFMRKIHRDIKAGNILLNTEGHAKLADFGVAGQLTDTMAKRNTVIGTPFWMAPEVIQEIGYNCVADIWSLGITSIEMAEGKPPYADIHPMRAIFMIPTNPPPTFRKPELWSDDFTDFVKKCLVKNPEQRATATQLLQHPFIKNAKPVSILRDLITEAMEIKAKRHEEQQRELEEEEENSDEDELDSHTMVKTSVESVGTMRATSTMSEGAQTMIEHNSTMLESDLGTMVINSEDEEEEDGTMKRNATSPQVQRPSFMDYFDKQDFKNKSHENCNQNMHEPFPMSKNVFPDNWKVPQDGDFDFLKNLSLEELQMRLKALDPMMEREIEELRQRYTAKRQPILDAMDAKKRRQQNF
As to the kind of experiment: Inhibition of MST2 Lys2 labeling site harbouring DIKAGNILLNTEGHAK in human A-375 cells at 5 uM by KiNativ Profiling analysis relative to control.

The target in test [3] is Tyrosine-protein kinase Fer (Homo sapiens, UniProt P16591). Kind of test: Inhibition of FER ACT labeling site in human A-375 cells at 0.5 uM by KiNativ Profiling analysis relative to control.
The target of test [4] is Serine/threonine-protein kinase Nek6 (Homo sapiens) (UniProt Q9HC98). As to the kind of experiment: Inhibition of NEK6 Lys2 labeling site in human A-375 cells at 0.05 uM by KiNativ Profiling analysis relative to control.
The target in test [5] is p38 delta/gamma (Homo sapiens) (UniProt O15264+P53778). Kind of test: Inhibition of p38delta/gamma Lys2 labeling site in human A-375 cells at 0.5 uM by KiNativ Profiling analysis relative to control.
The target of test [6] is Ribosomal protein S6 kinase alpha-1 (Homo sapiens) (UniProt Q15418). As to the kind of experiment: Inhibition of RSK1 domain2 Lys2 labeling site in human A-375 cells at 0.5 uM by KiNativ Profiling analysis relative to control. Put shortly:
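Live A375 melanoma cells treated with compound at 5 or 0.5 μM, then lysed. Lysate kinases were labeled with a lysine-reactive ATP or ADP-biotin probe. Inhibition was read as protection of labeling sites from the probe.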

For test [7], the target named is T2, NUAK family SNF1-like kinase 2 (Homo sapiens) (UniProt Q9H093).
T2 sequence (whole entry): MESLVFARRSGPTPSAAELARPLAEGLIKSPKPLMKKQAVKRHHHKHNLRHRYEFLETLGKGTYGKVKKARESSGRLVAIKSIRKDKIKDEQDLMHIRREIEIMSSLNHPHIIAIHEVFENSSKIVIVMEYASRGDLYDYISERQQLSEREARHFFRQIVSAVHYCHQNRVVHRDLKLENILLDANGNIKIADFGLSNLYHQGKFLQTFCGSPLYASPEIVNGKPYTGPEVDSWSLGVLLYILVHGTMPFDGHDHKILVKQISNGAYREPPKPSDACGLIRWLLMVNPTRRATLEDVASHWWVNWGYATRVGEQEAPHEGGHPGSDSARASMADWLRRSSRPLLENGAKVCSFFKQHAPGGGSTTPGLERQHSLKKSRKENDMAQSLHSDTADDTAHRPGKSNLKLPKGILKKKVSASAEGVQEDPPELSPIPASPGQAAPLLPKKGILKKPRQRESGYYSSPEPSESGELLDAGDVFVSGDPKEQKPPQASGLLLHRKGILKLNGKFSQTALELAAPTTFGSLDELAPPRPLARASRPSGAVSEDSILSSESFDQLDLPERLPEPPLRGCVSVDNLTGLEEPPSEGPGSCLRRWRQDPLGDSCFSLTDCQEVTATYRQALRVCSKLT
As to the kind of experiment: Inhibition of NuaK2 Lys1 labeling site in human A-375 cells at 0.5 uM by KiNativ Profiling analysis relative to control.

Test [8] has as its target Cyclin-dependent kinase 2 (Homo sapiens) (UniProt P24941). As to the kind of experiment: Inhibition of CDK2 Lys2 labeling site in human A-375 cells at 0.5 uM by KiNativ Profiling analysis relative to control. Put shortly: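 Live A375 melanoma cells were treated with compound at 5 or 0.5 μM. The cells were then lysed, and the lysates were labeled with a lysine-reactive ATP or ADP-biotin acyl probe (KiNativ). Inhibition is the compound's protection of each kinase labeling-site peptide from probe labeling, relative to untreated control.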

For test [9], the target named is T3, Acylglycerol kinase, mitochondrial (Homo sapiens) (UniProt Q53H12).
T3 sequence (whole entry): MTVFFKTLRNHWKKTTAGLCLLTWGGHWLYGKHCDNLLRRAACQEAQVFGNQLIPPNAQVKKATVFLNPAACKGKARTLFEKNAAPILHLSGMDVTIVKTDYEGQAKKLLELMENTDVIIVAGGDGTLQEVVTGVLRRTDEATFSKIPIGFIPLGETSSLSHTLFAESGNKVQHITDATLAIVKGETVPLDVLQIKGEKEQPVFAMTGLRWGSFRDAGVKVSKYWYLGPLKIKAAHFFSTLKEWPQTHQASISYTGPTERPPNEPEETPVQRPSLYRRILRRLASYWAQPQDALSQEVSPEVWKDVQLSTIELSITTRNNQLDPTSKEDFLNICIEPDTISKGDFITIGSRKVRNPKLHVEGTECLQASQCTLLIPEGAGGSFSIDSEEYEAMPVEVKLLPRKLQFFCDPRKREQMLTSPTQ
Kind of test: Inhibition of AGK ATP labeling site in human A-375 cells at 0.5 uM by KiNativ Profiling analysis relative to control. Put shortly: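 Live A375 melanoma cells were treated with compound at 5 or 0.5 μM, then lysed. The lysates were labeled with a lysine-reactive ATP or ADP-biotin probe. Kinase protection from probe labeling was measured by KiNativ.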

The target in test [10] is T4, Phosphatidylinositol 5-phosphate 4-kinase type-2 alpha (Homo sapiens) (UniProt P48426).
T4 sequence (whole entry): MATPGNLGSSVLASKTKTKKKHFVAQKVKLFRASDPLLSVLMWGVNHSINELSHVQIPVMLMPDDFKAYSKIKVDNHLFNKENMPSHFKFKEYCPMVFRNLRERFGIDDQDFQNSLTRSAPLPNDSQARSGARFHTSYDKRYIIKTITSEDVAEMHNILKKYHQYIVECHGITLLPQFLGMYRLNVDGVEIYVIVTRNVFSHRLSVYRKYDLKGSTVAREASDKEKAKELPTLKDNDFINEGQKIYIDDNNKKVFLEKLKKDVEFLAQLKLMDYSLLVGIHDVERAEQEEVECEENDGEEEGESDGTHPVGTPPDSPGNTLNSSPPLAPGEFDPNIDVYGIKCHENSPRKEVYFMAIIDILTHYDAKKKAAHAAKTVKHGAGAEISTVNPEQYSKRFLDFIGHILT
As to the kind of experiment: Inhibition of PIP4K2A ATP labeling site in human A-375 cells at 5 uM by KiNativ Profiling analysis relative to control.

In general, inhibition refers to the drop in the measured response relative to a control, in per cent.

Serine/threonine-protein kinase Nek6 (Homo sapiens), sequence (Q9HC98 whole entry): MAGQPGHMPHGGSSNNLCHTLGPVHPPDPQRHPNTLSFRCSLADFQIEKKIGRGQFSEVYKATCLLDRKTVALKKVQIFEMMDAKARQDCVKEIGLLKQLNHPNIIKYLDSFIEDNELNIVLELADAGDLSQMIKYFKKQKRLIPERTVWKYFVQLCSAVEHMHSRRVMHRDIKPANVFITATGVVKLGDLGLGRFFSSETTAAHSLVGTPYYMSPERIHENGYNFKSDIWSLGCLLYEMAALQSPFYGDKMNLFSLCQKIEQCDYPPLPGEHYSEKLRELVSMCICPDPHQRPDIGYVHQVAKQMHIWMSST
Tyrosine-protein kinase Fer, sequence (P16591 whole entry, looked up): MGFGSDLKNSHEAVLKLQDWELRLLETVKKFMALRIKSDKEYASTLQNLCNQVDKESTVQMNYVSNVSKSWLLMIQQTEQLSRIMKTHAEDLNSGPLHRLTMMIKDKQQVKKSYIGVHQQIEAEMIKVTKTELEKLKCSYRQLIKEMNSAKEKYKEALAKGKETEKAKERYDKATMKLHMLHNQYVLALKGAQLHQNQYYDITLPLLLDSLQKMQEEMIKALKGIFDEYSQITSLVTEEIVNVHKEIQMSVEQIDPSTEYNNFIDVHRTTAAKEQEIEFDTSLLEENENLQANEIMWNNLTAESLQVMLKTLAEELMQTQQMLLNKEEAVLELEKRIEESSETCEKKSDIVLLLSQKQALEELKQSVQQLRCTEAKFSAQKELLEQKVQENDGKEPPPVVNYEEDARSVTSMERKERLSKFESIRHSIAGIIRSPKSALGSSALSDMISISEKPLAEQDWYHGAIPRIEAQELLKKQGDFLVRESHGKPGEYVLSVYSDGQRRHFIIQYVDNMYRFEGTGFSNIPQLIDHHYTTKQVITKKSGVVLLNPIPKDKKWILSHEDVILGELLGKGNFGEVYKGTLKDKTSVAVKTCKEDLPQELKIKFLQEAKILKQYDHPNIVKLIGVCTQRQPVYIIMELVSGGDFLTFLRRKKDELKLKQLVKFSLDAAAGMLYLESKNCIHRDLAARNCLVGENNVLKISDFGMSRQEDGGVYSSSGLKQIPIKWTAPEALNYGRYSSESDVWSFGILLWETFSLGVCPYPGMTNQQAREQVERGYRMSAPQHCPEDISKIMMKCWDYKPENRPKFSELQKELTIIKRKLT
Serine/threonine-protein kinase 25 (Homo sapiens), sequence (O00506 whole entry, looked up): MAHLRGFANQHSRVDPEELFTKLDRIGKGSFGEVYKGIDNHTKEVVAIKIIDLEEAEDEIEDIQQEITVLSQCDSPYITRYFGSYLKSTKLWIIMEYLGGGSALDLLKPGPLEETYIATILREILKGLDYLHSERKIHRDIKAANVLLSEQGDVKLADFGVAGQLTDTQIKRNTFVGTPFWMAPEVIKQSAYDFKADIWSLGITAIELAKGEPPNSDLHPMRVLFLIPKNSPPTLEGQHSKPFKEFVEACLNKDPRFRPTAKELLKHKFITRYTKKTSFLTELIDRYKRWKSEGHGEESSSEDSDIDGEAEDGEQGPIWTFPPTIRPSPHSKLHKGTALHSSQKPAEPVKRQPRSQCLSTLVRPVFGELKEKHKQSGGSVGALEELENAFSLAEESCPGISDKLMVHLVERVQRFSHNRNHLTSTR
Ribosomal protein S6 kinase alpha-1 (Homo sapiens), sequence (Q15418 whole entry, the tested form may be a part): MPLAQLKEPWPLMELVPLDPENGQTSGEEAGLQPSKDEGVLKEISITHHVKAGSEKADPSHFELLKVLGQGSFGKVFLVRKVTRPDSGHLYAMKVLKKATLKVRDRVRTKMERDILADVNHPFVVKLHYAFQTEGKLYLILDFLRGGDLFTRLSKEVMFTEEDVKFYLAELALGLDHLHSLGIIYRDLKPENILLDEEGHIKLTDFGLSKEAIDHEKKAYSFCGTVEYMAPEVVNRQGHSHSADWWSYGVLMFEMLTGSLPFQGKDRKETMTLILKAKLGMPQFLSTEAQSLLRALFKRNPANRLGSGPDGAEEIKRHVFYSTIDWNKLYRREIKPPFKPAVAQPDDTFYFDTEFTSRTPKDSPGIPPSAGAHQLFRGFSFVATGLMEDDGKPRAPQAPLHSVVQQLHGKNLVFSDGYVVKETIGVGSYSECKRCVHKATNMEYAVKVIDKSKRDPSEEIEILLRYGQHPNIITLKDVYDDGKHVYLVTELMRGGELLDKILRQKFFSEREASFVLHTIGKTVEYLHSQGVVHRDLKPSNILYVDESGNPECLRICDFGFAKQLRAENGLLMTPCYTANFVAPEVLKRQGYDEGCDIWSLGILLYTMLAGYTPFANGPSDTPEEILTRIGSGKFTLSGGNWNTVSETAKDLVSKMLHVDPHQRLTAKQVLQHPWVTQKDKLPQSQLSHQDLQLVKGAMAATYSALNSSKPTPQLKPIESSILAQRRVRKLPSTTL

On to `CCN1CCN(Cc2ccc(NC(=O)c3ccc(C)c(/C=C/c4cnc5[nH]ccc5c4OC)c3)cc2C(F)(F)F)CC1`, for which the inhibition in [1] was 20.9%; in [2], 14.1%; in test [3], -10%; in test [4], 5.8%; in test [5] it was 25.2%; in test [6], 1.6%. The inhibition in test [7] came to 6.4%; in test [8], 19.4%; in test [9], 7%; in [10], 4.7%.
For the molecule `CCN1CCN(Cc2ccc(NC(=O)c3ccc(C)c(Oc4ccnc5[nH]ccc45)c3)cc2C(F)(F)F)CC1`, the inhibition in [1] was found to be 15.4%; in test [2], 3.5%; in test [3] it was 88%; in test [4], 10.6%; in [5], 86.2%; in test [6], 3%. In addition, the inhibition in test [7] was 9.4%; in test [8] it was 4.5%; in test [9], -0.1%; in [10], 0.9%.

Values taken from ChEMBL document CHEMBL5696442, “Discovery of type II inhibitors of TGFβ-activated kinase 1 (TAK1) and mitogen-activated protein kinase kinase kinase kinase 2 (MAP4K2)” (J Med Chem, 2015).
